High-throughput results deposited in PubChem BioAssay by Sanford-Burnham Center for Chemical Genomics.
hIAP activ: human IAP activation; purified human IAP, CDP-Star luminescence, 30 min; hits give high values; 1 = vehicle-only enzyme, 0 = enzyme-free background; AID 2524; P09923; activation factor at 10 µM; 0.16% of 330,000 active;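 active = activation factor of the enzyme at least 2-fold when tested at 20 µM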
Target sequence (P09923 whole entry, looked up): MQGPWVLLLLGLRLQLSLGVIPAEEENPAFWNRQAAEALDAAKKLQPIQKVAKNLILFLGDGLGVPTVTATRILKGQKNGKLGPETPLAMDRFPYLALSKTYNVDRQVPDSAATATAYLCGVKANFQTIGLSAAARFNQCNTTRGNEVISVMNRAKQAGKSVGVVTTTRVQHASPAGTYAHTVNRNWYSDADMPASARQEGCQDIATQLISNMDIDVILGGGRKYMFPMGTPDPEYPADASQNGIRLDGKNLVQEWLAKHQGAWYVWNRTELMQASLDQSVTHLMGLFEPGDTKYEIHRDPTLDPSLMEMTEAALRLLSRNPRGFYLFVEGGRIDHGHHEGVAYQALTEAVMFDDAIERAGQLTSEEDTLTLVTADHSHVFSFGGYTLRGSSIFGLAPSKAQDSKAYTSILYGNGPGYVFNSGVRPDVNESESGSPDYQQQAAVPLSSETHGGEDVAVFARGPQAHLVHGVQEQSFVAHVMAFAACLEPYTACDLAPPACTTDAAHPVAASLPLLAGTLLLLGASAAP
mIAP block: mouse IAP inhibition; purified mouse IAP, CDP-Star luminescence, 30 min; 0.2% of 330,000 active; inhibition, % at 10 µM;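 active = inhibition of at least 40% at 10 µM in the primary screen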;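 also: plate controls were DMSO with enzyme for no effect and no enzyme wells for full effect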
mIAP activ: increases mouse intestinal alkaline phosphatase activity; AID 2805; 0.24% of 330,000 active; activation factor at 10 µM; muIAP, CDP-Star luminescence, 30 min; hits give high values; 1 = vehicle-only enzyme signal, 0 = enzyme-free wells;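 active = activation factor of at least 2 at 20 µM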
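System: mouse IAP enzyme. Reagent: CDP-Star chemiluminescent phosphatase substrate. Benchmarks: DMSO wells, no-enzyme wells. Times: 30 min enzyme-substrate-compound incubation at room temperature. Detection: luminescence from enzymatic CDP-Star hydrolysis. Doses: test compounds delivered from DMSO solution.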
bIAP inh: intestinal alkaline phosphatase (bovine) inhibition; purified bovine IAP, CDP-star luminescence, 30 min; inhibition, % at 20 µM; 190,000 tested, under 10 active;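 active = over 50% inhibition of intestinal alkaline phosphatase at 20 µM in the single-dose screen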
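System: purified bovine intestinal alkaline phosphatase (IAP) enzyme; Input: IAP diluted 1/65,000,000 in the well; Measured by: CDP-star luminescence signal; Compound dosing: 20 µM single dose; Incubation: 30 min reaction at room temperature.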
bIAP activator: intestinal alkaline phosphatase (bovine) activation | purified bovine IAP, CDP-star luminescence, 30 min; hits give high values; fold of DMSO-control signal, blank-subtracted | activation factor at 20 µM | 0.17% of 200,000 active | AID 1016;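 active = activation factor of 2 or more at 20 µM, a signal rise over negative controls twice the positive control's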
hIAP inh: blocks human intestinal alkaline phosphatase; P09923; purified IAP, CDP-Star luminescence, 30 min; inhibition, % at 10 µM; 0.12% of 330,000 active; AID 2544;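 active = inhibition reaching a set limit with compound at 10 µM in the primary screen, cut at about 35% in these data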;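 also: plate controls were DMSO wells with enzyme for no effect and no-enzyme buffer wells for full effect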
hIAP act conf: human IAP activation confirmation | shares compounds with hIAP activ | activation (%Activity, negative = activation), % at 8.3 µM | 10% of 880 active | purified IAP, CDP-Star luminescence, 30 min; hits give low values;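 active = at least twofold enzyme activation in any of six single-dose repeats, which the averaged readout prints as negative percent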
Numbers without * were called inactive; x = no result shown. A selection: hits, their analogues and other compounds. The true share with any hit is near 0.79%.

SMILES | hIAP activ | mIAP block | mIAP activ | bIAP inh | bIAP activator | hIAP inh | hIAP act conf
CNc1nc2c(c(=O)[nH]c(=O)n2C)n1CCCc1ccccc1 | 1.1 | 4 | 0.96 | x | x | -6 | x
Cc1[nH]n(-c2nc(-c3ccccc3F)cc(=O)[nH]2)c(=O)c1CCO | 0.28 | 12 | 0.88 | 32 | 0.7 | 72* | -40*
Cc1nn(C)c(C(=O)NNC(=S)NCc2ccccc2)c1Cl | 2* | 15 | 0.85 | x | x | -104 | -141*
CCOc1ccc(CC(=O)NNC(=S)NC2CCCCC2)cc1OCC | 2.1* | -2 | 1 | 6 | 0.9 | -110 | -80*
O=C(NCCCCNC(=O)c1ccccc1F)c1ccccc1F | 0.63 | 9 | 0.91 | x | x | 37* | 17
C=CCn1c(SCC(=O)c2ccc(O)c(O)c2)nnc1-c1ccccc1OC | 1.1 | 35 | 0.65 | 11 | 0.9 | -11 | x
CN1CCc2c1nc1ccccc1c2N (tested in a mixture with another compound) | 0.61 | -1 | 1 | x | x | 38* | 1
Cc1ccc(O)c(-c2cc(C(=O)NCc3ccc4c(c3)OCO4)[nH]n2)c1 | 2.1* | -31 | 1.3 | 6 | 0.9 | -106 | 20
COc1ccccc1CNC(=O)Cn1nc(C)c([N+](=O)[O-])c1C | 0.63 | 4 | 0.96 | x | x | 37* | -59
CC(C)CC(=O)Nc1cccc(C(C)O)c1 (stereo unspecified) | 0.93 | -7 | 1.1 | 5 | 1 | 7 | x
Cc1ccc(N(C(=O)c2ccn[nH]2)C(C(=O)NC2CCCC2)c2cccs2)cc1 (stereo unspecified) | 3* | -96 | 2 | -17 | 1.2 | -203 | -54
Cc1ccc(S(=O)(=O)NC(CC(=O)NCC2CCCO2)c2ccco2)cc1 (stereo unspecified) | 0.61 | -15 | 1.1 | 2 | 1 | 39* | -3
Cc1cccc(OCC(=O)Nc2cccc(O)c2)c1 | 2.2* | -7 | 1.1 | 12 | 0.9 | -117 | -25
COc1cc(OC)c2cc(C(=O)N[C@@H](Cc3ccccc3)C(=O)O)n(C)c2c1 | 0.95 | 3 | 0.97 | x | x | 5 | x
Cc1ccc(C(=O)N/C(=C\c2ccco2)C(=O)NCCCn2ccnc2)cc1C | 0.14 | -6 | 1.1 | -24 | 1.2 | 86* | -63
O=C(CCc1ccccc1Cl)Nc1cccc(S(=O)(=O)N2CCCC2)c1 | 1.2 | -17 | 1.2 | x | x | -19 | x
O=C(O)CC(c1cccc(O)c1)N1Cc2ccccc2C1=O (stereo unspecified) | 0.99 | 10 | 0.9 | x | x | 1 | x
COc1ccc(F)cc1S(=O)(=O)n1nc(C)cc1C | 0.6 | 2 | 0.97 | x | x | 40* | -62
Cc1ccccc1-n1ncc2c1CC(C)(C)CC2NC(=O)CCN1CCCCC1=O (stereo unspecified) | 0.98 | 1 | 0.99 | x | x | 2 | x
CC1CN(Cc2ccccc2)c2nc3c(c(=O)n(CC(N)=O)c(=O)n3C)n2C1 (stereo unspecified) | 0.61 | 5 | 0.95 | x | x | 39* | -37
CC(C)c1cccc(-c2ccc3c(c2)S(=O)(=O)c2cccc(C(=O)NC4CCCC4)c2C3=O)c1 | 0.96 | 7 | 0.93 | x | x | 4 | x
Cc1cc(=O)c(C(=O)O)nn1-c1ccccc1Cl | 1 | 8 | 0.92 | x | x | -4 | x
COc1cccc(/C=N/Nc2nn3cnnc3c3ccccc23)c1O | 2* | -9 | 1.1 | -49 | 1.5 | -105 | 40
Cc1cc(/C=N/n2cnnc2)c(C)n1-c1ccc(Cl)cc1 | 1 | 0 | 1 | 10 | 0.9 | -1 | x
NS(=O)(=O)c1ccc(-c2ccc(C=O)o2)cc1 | 0.86 | 27 | 0.73 | -4 | 1 | 14 | x
SMILES | hIAP activ | mIAP block | mIAP activ | bIAP inh | bIAP activator | hIAP inh | hIAP act conf
COc1ccc2nc3cc(Cl)ccc3c(Nc3cc(CN4CCCC4)c(O)c(CN4CCCC4)c3)c2n1 | 0.57 | 12 | 0.88 | x | x | 43* | -60*
O=C(CSc1nc2c(c(=O)n1-c1ccc(F)cc1)SCC2)N1CCCC1 | 2.1* | -14 | 1.1 | -3 | 1 | -106 | 8
CCc1ccc(NC(=O)C2CCN(S(=O)(=O)c3ccc4c(c3)N(C(C)=O)CCO4)CC2)cc1 | 0.61 | -46 | 1.5 | x | x | 39* | -37
Cc1ccc(N(CC(N)=O)C2SC(=O)N(C)C2=O)cc1 (stereo unspecified) | 0.35 | 9 | 0.91 | -6 | 1.1 | 65* | -76
Cc1ccc(S(=O)(=O)/N=C2/NC(=O)/C(=C\c3ccccc3)S2)cc1 | 1.1 | 3 | 0.97 | x | x | -8 | x
CCNC(=O)Nc1ccccc1C(=O)OC | 1.2 | -5 | 1.1 | -2 | 1 | -19 | x
Cc1ccn2cc(-c3ccc(NC(=O)c4ccco4)cc3)nc2c1 | 1.1 | -2 | 1 | 9 | 0.9 | -6 | x
CC(=O)c1cnc(Oc2cc(Cl)ccc2Cl)nc1C | 0.99 | -4 | 1 | x | x | 1 | x
CCOC(=O)c1ccc(NC(=O)c2nc[nH]c2C(=O)N[C@@H](CC(C)C)C(=O)OC(C)(C)C)cc1 | 2* | 3 | 0.97 | x | x | -103 | 14
Cc1ccc(C(=O)NNC(=O)c2csc(N3CCOCC3)n2)o1 | 1.9 | 13 | 0.87 | x | x | -90 | x
CC(=O)N1N=C(c2ccccc2)CC1c1cccs1 (stereo unspecified) | 1.1 | 1 | 0.99 | x | x | -15 | x
CC(NS(=O)(=O)c1ccc2c(c1)CC(C)N2C(=O)C1CC1)c1ccccc1 (stereo unspecified) | 1.2 | 10 | 0.91 | x | x | -20 | x
CC(C)(C)NC(=O)C(=O)NNC(=O)COc1ccccc1 | 2.1* | 8 | 0.92 | -6 | 1.1 | -107 | 39
COc1cc(C(C(=O)NCC2CCCO2)N(C(=O)Cn2nnc3ccccc32)c2ccc(C(C)=O)cc2)ccc1O (stereo unspecified) | 0.75 | 1 | 0.99 | x | x | 25 | x
COCCN(C(=O)Cc1cccs1)C(C(=O)NC1CCCC1)c1ccc(OC)c(OC)c1 (stereo unspecified) | 1.4 | -1 | 1 | -1 | 1 | -43 | x
COc1ccc(NC(=O)C2CCN(Cc3cnn(-c4ccccc4)c3-n3cccc3)CC2)cc1OC | 2* | -71 | 1.7 | -225 | 3.3* | -100 | -55
c1ccc(-n2ncc3c2ncn2nnnc32)cc1 | 1.2 | -5 | 1 | -7 | 1.1 | -18 | x
CC(C)CCNC(=O)C1CCN(C(=O)N(C)C)CC1 | 0.53 | -5 | 1 | 11 | 0.9 | 47* | 88
CC(Cc1ccc(Cl)cc1)N1CCC(n2nccc2NC(=O)C2CCCC2)CC1 (stereo unspecified) | 2.3* | -83 | 1.8 | x | x | -128 | -3
CN(C)S(=O)(=O)c1ccc(NC=O)cc1 | 1.1 | 2 | 0.98 | -2 | 1 | -5 | x
Cc1ccccc1NC(=O)Cn1nc(C)n2cccc2c1=O | 0.87 | 6 | 0.94 | x | x | 13 | x
O=C(O)CCn1nnc(-c2cccs2)n1 | 2* | -4 | 1 | 0 | 1 | -103 | 0
CC1CCCCC1NC(=S)Nc1cccc(S(=O)(=O)N(C)C)c1 (stereo unspecified) | 1.1 | -192 | 2.9* | 24 | 0.8 | -12 | x
